Measurements: ChEMBL document CHEMBL2021827, “Caspase-1 inhibitors from an extremophilic fungus that target specific leukemia cell lines” (2012)
Active and inactive are the calls of the source. The rule behind the calls is not given here.

Key:
THP-1 [1] = experiment: Inhibition of IL-1beta production in human THP1 cells at 250 uM by ELISA; assay type: functional, cell-based
Summary of the method: (§1)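 THP-1 cells are kept in RPMI with 10% FBS, 0.05 mM 2-mercaptoethanol, sodium pyruvate and penicillin/streptomycin/amphotericin B. They are differentiated with PMA (1 µg/mL) 24 h beforehand, scraped, and resuspended at 1.0 × 10^6 cells/mL. Cells are co-exposed to compound, LPS (20 ng/mL) and TiO2 nanowires (100 µg/mL) for 24 h at 37 °C in CO2. Supernatant IL-1β is measured by ELISA read at 490 nm.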

Caspase-1 (Homo sapiens) = target: T1, Caspase-1 (Homo sapiens) (UniProt P29466); experiment: Inhibition of caspase-1 in human THP1 cells after 24 hrs by fluorometric assay; assay type: cell-based; details: THP-1
T1 sequence (whole entry): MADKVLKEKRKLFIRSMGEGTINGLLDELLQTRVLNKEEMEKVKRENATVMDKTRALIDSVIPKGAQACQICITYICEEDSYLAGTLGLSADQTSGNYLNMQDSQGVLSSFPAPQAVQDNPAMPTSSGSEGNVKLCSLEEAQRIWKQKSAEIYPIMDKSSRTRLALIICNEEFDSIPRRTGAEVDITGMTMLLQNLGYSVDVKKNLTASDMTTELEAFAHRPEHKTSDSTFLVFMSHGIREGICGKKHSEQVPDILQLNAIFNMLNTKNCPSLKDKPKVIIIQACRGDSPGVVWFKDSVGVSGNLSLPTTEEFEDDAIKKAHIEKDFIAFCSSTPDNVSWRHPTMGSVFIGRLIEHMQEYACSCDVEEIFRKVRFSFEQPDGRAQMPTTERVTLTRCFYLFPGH

HL-60(TB) = experiment: Cytotoxicity against human HL-60(TB) cells by MTS assay; assay type: functional
CCRF-CEM = experiment: Cytotoxicity against human CCRF-CEM cells by MTS assay; assay type: functional
Leukemia cell = experiment: Cytotoxicity against human leukemia cells by MTS assay; assay type: functional, cell-based
RPMI-8226 = experiment: Cytotoxicity against human RPMI8226 cells by MTS assay; assay type: functional
THP-1 [2] = experiment: Inhibition of IL-1beta production in human THP1 cells at 5 uM by dilution assay; assay type: functional, cell-based; summary of the method: as §1
SR = experiment: Cytotoxicity against human SR cells by MTS assay; assay type: functional
THP-1 [3] = experiment: Inhibition of IL-1beta production in human THP1 cells at 50 uM by dilution assay; assay type: functional, cell-based; summary of the method: as §1

Row | SMILES | inhibition (THP-1 [1]) | Activity (Leukemia cell) | IC100 (Caspase-1 (Homo sapiens)) [µM] | other results
1 | CCCc1cc(=O)c([C@@H]2OC(=O)c3cc(OC)cc(OC)c32)co1 | Active |  |  | inhibition (Caspase-1 (Homo sapiens)): inactive; Activity (HL-60(TB)): inactive
2 | COc1cc(OC)c2c(c1)C(=O)O[C@H]2c1coc(C)cc1=O [PENISIMPLICISSIN] | Active | Active |  | GI50 (CCRF-CEM): 200 nM; GI50 (HL-60(TB)): 1480 nM
3 | C/C=C/c1cc(=O)c([C@@H]2OC(=O)c3cc(OC)cc(OC)c32)co1 | Active |  |  | 
4 | C/C=C/C1=CC2=CC(=O)[C@](C)(OC(=O)c3c(C)cc(O)cc3O)[C@H](O)[C@H]2CO1 [BERKAZAPHILONE B] | Active | Active | 25 | GI50 (RPMI-8226): 2140 nM; inhibition (THP-1 [2]): Active
5 | C/C=C/C1=CC2=CC(=O)[C@](C)(O)[C@H](OC(=O)c3c(C)cc(O)cc3O)[C@H]2CO1 [BERKAZAPHILONE C] | Active | Active | 25 | GI50 (SR): 380 nM; inhibition (THP-1 [3]): Active
